Screening results deposited in PubChem by The Scripps Research Institute Molecular Screening Center.
PAFAH1B3 FP inh = PAFAH1B3 enzyme inhibitors, primary screen, biochemical, fluorescence polarization, human | inhibition, % at 3.39 µM | recombinant PAFAH1B3, FP-rhodamine probe | 340,000 tested, 0.28% active;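 active = inhibition above the screen-wide average of all tested compounds plus 3 SD, cut at about 25% in these data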
Target sequence (Q15102 whole entry, looked up): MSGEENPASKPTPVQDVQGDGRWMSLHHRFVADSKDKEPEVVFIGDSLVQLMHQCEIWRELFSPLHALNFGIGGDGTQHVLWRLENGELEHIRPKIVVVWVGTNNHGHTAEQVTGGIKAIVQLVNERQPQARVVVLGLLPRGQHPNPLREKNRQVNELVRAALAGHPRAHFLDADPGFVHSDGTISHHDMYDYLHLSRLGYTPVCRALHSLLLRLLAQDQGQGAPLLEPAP
PAFAH1B2 FP inh = PAFAH1B2 enzyme inhibitors, primary screen, biochemical, fluorescence polarization, human | recombinant PAFAH1B2, FP-rhodamine activity probe | 340,000 tested, 1.2% active | Platelet-activating factor acetylhydrolase IB subunit alpha2 (Homo sapiens), P68402 | inhibition, % at 3.39 µM | AID 492953, 2010;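 active = inhibition above the mean of all tested compounds plus 3 SD, cut at about 24% in these data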
Target sequence (P68402 whole entry, looked up): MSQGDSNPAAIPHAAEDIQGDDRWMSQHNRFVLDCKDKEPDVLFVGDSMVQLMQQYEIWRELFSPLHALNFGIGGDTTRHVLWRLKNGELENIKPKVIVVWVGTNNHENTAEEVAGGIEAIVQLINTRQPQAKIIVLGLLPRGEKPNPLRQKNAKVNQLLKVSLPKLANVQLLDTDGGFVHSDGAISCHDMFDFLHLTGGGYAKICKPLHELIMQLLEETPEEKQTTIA
pPAFAH FP inh = pPAFAH enzyme inhibitors, primary screen, biochemical, fluorescence polarization, human; recombinant pPAFAH, FP-rhodamine probe fluorescence polarization; 330,000 tested, 1.5% active; AID 463082, 2010; inhibition, % at 3.39 µM;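 active = inhibition above the mean inhibition across the screen plus 3 SD, cut at about 25% in these data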;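 note: inhibitors block binding of the rhodamine activity-based probe so polarization drops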
VIM-2 inh = VIM-2 metallo-beta-lactamase inhibitors, primary screen, biochemical, epi-absorbance readout, Pseudomonas aeruginosa enzyme. inhibition, % at 5.6 µM. 290,000 tested, 0.89% active. purified VIM-2, nitrocefin hydrolysis, epi-absorbance fluorescence. AID 1527, 2009;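 active = inhibition above the mean of all tested compounds plus 3 SD, cutoff set per screening run, cut at about 7.5% in these data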;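 note: red hydrolysis product quenches plate fluorescence so inhibitors raise well fluorescence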
PAFAH2 FP inh = PAFAH2 enzyme inhibitors, primary screen, biochemical, fluorescence polarization, human. recombinant PAFAH2, FP-rhodamine activity probe. Platelet-activating factor acetylhydrolase 2, cytoplasmic (Homo sapiens), Q99487. 340,000 tested, 0.99% active. inhibition, % at 3.39 µM;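 active = inhibition above the mean over all tested compounds plus 3 SD, cut at about 30% in these data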;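 note: inhibitors block probe labeling of enzyme so polarization drops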
IMP-1 inhibitor = IMP-1 metallo-beta-lactamase inhibitors, primary screen, biochemical, epi-absorbance readout, Pseudomonas aeruginosa enzyme | metallo-beta-lactamase IMP-1 (Pseudomonas aeruginosa) | purified IMP-1, nitrocefin hydrolysis, epi-absorbance fluorescence | inhibition, % at 5.6 µM | 290,000 tested, 0.45% active;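 active = inhibition above the mean plus 3 SD of all compounds in the same screening run, cut at about 4.5% in these data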
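System: purified IMP-1 / Input: IMP-1 dispensed at 0.2 nM / Medium: 50 mM HEPES pH 7.1, 50 µM ZnSO4, 0.05% Brij 35 / Timing: 15 min enzyme–compound preincubation, then 25 min nitrocefin reaction, 25 °C / Technique: plate fluorescence quenching by hydrolysis product, ex 480/em 530 nm / Repeats: singlicate testing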
Hits are given with their value; n = inactive; x = no result shown. Hits are enriched below; roughly 3.6% of the tested compounds scored in any of these assays.

SMILES	PAFAH1B3 FP inh	PAFAH1B2 FP inh	pPAFAH FP inh	VIM-2 inh	PAFAH2 FP inh	IMP-1 inhibitor
NNC(=O)c1sc2nc(N3CCOCC3)c3c(c2c1N)CCCC3	x	x	n	n	x	n
CCOC(=O)C1=CNS(=O)(=O)NC1c1ccc(C[C@H](NC(=O)CNC(=O)CCc2ccccc2)C(N)=O)cc1 (some centres not stated)	n	n	n	x	n	x
CC(OC(=O)c1cccc(-n2cnnn2)c1)C(=O)NCc1ccccc1 (configuration not stated)	n	n	n	x	n	x
O=C(Nc1cccc(S(=O)(=O)N2CCCCCC2)c1)C1CCN(C(=O)c2ccc(F)cc2)CC1	n	n	n	x	n	x
O=C(NCCNc1ccc2ccccc2c1)c1cccn2c(=O)c3sccc3nc12	x	x	n	8.1	x	n
O=C1CCCC(=NNC(=O)c2cc3ccccc3cc2O)C1	n	n	n	x	n	x
CC1CC(C)CN(Cc2nc3c(c(=O)n(C)c(=O)n3C)n2CCN2CCOCC2)C1 (configuration not stated)	n	n	n	n	n	n
CC1(C)N([O-])c2cc([N+](=O)[O-])ccc2[N+]1=O	x	x	31.1	n	x	n
O=S(=O)(NC1CCCC1)c1ccc(S(=O)(=O)N2CCc3ccccc32)cc1	n	27	27	n	n	n
Cc1cccc(C(=O)OCC(=O)N2CCCCCC2)c1O	n	n	n	x	n	x
Cc1ccc(SCC(=O)O/N=C(\N)c2cccnc2)cc1	n	75	n	n	n	n
O=C(CCSCc1ccc(Cl)cc1)NC1CCCC1	n	26.9	n	n	n	n
COc1cc(/C=C2\CCC/C(=C\c3ccc(O)c(OC)c3)C2=O)ccc1O	n	n	n	11	n	n
CC1CC(C)CN(C(=O)c2cccc3c2-c2ccccc2C3=O)C1 (configuration not stated)	n	27.6	n	n	n	n
Cc1ccc(S(=O)(=O)N2CCCCC2)cc1NC(=O)C1CC(=O)N(c2ccc3c(c2)OCCO3)C1 (configuration not stated)	n	n	n	x	n	x
OCCN(Cc1cccnc1)Cc1ccccn1	n	n	x	x	n	x
O=C(NN1C(=O)/C(=C/c2ccc(O)cc2)SC1=S)c1ccccc1O	n	n	n	n	n	4.8
CSc1ccccc1NC(=O)COC(=O)c1ccc(-n2nc(C)cc2C)cc1	n	n	25	x	59	x
COc1ccc(-n2nc3c(c2NC(=O)C2CC(=O)N(c4ccccc4)C2)CS(=O)(=O)C3)cc1 (configuration not stated)	n	n	n	n	n	n
O=S(=O)(Nc1ccc(Nc2ccccc2)cc1)c1ccc(F)cc1	n	n	26	x	n	x
CC(C)(C)c1ccc(C(=O)NCC(=O)OCC(=O)NC(=O)NC2CCCC2)cc1	n	n	n	x	n	x
CCOc1ccc(NS(=O)(=O)c2ccc(C(=O)N(C)CC(=O)Nc3ccc(C)cc3)cc2)cc1	n	n	33	x	n	x
CCC(=O)Nc1ccc(-c2nc3ccccc3c(=O)o2)cc1	n	n	x	n	n	n
CCOC(=O)C1CCN(c2ncnc3c2[nH]c2cccc(OC)c23)CC1	n	n	n	8.4	n	n
Cc1ccc(C(=O)NCCN(C)C)cc1C	n	n	n	n	n	5.4
SMILES	PAFAH1B3 FP inh	PAFAH1B2 FP inh	pPAFAH FP inh	VIM-2 inh	PAFAH2 FP inh	IMP-1 inhibitor
COc1ccccc1/C=c1\sc2nc(-c3ccco3)nn2c1=O	n	n	25	n	n	n
COC(=O)c1ccc(OC)c(Cn2c(=O)n(C)c(=O)c3ccccc32)c1	n	n	n	n	n	n
CN(CCOc1ccccc1)C(=O)c1ccc(N2CCCC2)c([N+](=O)[O-])c1	n	n	n	n	n	n
O=C(O)CCCN1C(=O)c2cccc3cccc(c23)C1=O	n	n	n	n	n	n
Cn1c2ccccc2c(=O)c2ccc(C#Cc3ccccn3)cc21	x	x	n	10	x	n
CC1=C(C#N)C(=O)N(C2CCS(=O)(=O)C2)C(=O)/C1=C\c1ccc(C)o1 (configuration not stated)	x	x	37.3	n	x	n
CCc1ccc2c(c1)c(N=NC1=NC(=O)CS1)c(O)n2CC	n	n	n	n	n	n
COc1ccc(C)cc1N(CC(=O)NCCSCc1ccco1)S(=O)(=O)c1ccc(C)cc1	n	n	n	n	n	n
CC(C)Cn1c(-c2cc([N+](=O)[O-])ccc2Cl)nc2c1c(=O)[nH]c(=O)n2Cc1ccccc1	n	n	25	n	n	n
COc1ccc(NC(=O)COC(=O)CCC2CCCCC2)cc1	n	n	32	x	32	x
CCCCn1nc(NS(=O)(=O)c2cccc3nonc23)c2cc3cccc(C)c3nc21	n	n	32	n	n	n
Cc1ccc(CCNS(=O)(=O)c2ccc(C)cc2)cc1	n	26	n	n	n	n
Cc1cc(S(=O)(=O)N2CCCCC2)c(C)s1	n	n	n	n	n	n
Cc1cccc(N2C(=O)c3cccc4c(N(C)CCO)ccc(c34)C2=O)c1	n	n	n	n	n	5.1
O=C(CN1CCN(c2ccccc2O)CC1)Nc1cc(S(=O)(=O)N2CCCC2)ccc1Cl	n	n	n	x	n	x
CC1=C(C)C(O)N(Cc2ccccc2)C1=O (configuration not stated)	n	n	n	n	n	n
Cc1cccc(S(=O)C(c2ccccc2)c2ccccc2)c1 (configuration not stated)	n	n	x	x	n	x
Cc1nc2ccc(NC(=O)N3CCCCC3)cc2s1	n	n	n	n	n	n
CCN(c1ccccc1)S(=O)(=O)c1ccc(Cl)c(NC(=O)COC(=O)c2cc(O)c3ccccc3c2O)c1	x	x	n	n	x	n
Cn1c2ccc(Br)cc2c2nnc(SCC(=O)O)nc21	n	n	n	9.8	n	n
Cc1ccc(S(=O)(=O)N2CCN(C(=O)CSc3ccc(F)cc3)CC2)cc1	n	26	n	n	n	n
